Assay outcomes as filed in PubChem.
This is a sample that favours compounds with a hit; in the whole collection about 3.7% have one here.
KCNQ1 act – potentiators or activators of KCNQ1 channel, primary screen, cell-based, thallium flux, high-throughput. B-score at 10 µM. Potassium voltage-gated channel subfamily KQT member 1 (Homo sapiens), P51787. CHO-K1 KCNQ1, thallium flux FluxOR fluorescence; hits give high values. 310,000 compounds, 0.35% hits;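 active means fluorescence ratio B-score, a plate-corrected score, at least three library SD, with initial intensity B-score within 5 SD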
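System: Stable KCNQ1 CHO-K1 line | Incubation: 90 min dye loading and 20 min compound exposure, both at room temperature | Measure: Ratio B score | Medium: Assay buffer for compound exposure, DMSO matched across wells | Compound dosing: Single-concentration screen | Probe or stimulus: K+/Tl+ depolarizing stimulus | Measured by: Kinetic FluxOR fluorescence, 10 s baseline plus 110 s post-stimulus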
KCNQ1 block – inhibitors of human KCNQ1 channel, primary screen, cell-based, thallium flux, high-throughput; CHO-K1 KCNQ1, FluxOR thallium flux fluorescence; hits give high values; 310,000 compounds, 1.3% hits; AID 2642, 2010; B-score at 10 µM;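 active means compounds whose thallium flux B-score, printed positive for inhibition, exceeds three library SD while starting fluorescence stays within three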;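 further: channel opened by potassium depolarization with thallium stimulus after 20 min compound exposure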
Kir21 inh – inhibitors of mouse Kir2.1 inward-rectifier potassium channel; Inward rectifier potassium channel 2 (Mus musculus), P35561; HEK293-Kir2.1, FluxOR thallium flux fluorescence; hits give low values; B-score at 10 µM; 310,000 compounds, 0.85% hits; AID 1672, 2009;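 active means fluorescence ratio B-score at or below minus 3 SD of library scores, with starting-brightness B-score within 2 SD, cut at about -4.2 in these data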;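 further: channel flux triggered by added potassium and thallium sulfate stimulus; B-score of peak minus minimum fluorescence over baseline after thallium stimulus; more negative B-score means stronger Kir2.1 block with less thallium influx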
KCNK9 block – KCNK9 potassium channel inhibitors, primary screen, HEK293 cells, thallium flux; Potassium channel subfamily K member 9 (Homo sapiens), Q9NPC2; FluxOR thallium flux fluorescence; hits give low values; B-score at 10 µM; 310,000 compounds, 1.2% hits;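 active means ratio B-score over 3 SD below the library mean, with starting fluorescence within 5 SD of its mean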;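 further: negative B-score means less thallium flux so channel inhibition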
hERG rescue – hERG rescue from dofetilide block, primary screen, cell-based, CHO-hERG, FluxOR thallium flux, dofetilide IC70; 310,000 compounds, 0.51% hits; dofetilide IC70 present; activation (rescue from dofetilide block), less the hit threshold, % at 10 µM; Voltage-gated inwardly rectifying potassium channel KCNH2 (Homo sapiens), Q12809;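 active means activation above the mean of controls blocked by dofetilide plus 5 SD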;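 further: thallium influx through hERG after potassium depolarization seen as dye fluorescence rise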
Target sequence (Q12809 whole entry, looked up): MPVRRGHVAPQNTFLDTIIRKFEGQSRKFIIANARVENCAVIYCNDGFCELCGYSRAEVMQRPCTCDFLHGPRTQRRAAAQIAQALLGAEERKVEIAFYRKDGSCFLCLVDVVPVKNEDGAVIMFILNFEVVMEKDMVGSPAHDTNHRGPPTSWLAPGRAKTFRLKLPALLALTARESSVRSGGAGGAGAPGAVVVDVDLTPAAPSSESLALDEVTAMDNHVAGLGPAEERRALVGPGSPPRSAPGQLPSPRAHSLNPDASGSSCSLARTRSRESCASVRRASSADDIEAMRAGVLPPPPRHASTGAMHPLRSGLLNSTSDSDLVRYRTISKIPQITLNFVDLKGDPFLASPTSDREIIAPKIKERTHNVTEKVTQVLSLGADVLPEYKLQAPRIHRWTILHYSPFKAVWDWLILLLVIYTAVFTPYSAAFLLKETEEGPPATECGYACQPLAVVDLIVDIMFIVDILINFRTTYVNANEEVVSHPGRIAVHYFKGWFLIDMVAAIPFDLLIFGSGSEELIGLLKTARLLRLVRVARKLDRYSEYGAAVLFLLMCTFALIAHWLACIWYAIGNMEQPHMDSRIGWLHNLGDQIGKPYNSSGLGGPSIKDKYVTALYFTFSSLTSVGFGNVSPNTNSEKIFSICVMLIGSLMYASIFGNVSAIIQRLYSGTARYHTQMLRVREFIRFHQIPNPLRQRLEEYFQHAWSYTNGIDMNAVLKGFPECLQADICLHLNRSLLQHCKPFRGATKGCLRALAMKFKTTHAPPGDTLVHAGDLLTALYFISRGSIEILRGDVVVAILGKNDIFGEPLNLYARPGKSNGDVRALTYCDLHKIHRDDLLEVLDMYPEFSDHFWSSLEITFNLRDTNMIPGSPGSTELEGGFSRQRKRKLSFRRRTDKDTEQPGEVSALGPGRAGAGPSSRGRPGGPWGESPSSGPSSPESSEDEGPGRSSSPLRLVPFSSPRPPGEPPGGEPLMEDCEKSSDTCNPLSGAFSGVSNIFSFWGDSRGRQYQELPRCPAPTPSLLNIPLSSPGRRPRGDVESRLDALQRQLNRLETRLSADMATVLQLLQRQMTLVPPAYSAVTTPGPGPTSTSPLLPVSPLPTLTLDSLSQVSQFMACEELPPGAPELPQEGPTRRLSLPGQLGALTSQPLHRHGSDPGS
KCNK3 inh – human KCNK3 channel inhibitors, primary screen, CHO cells, FluxOR thallium flux, B-score; FluxOR fluorescence; hits give low values; B-score at 10 µM; 340,000 compounds, 0.84% hits; AID 602410, 2012;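 active means B-score under library mean minus 4 SD, starting fluorescence ratio at most library mean plus 5 SD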;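 further: more negative B-score means stronger inhibition of thallium flux through KCNK3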
* marks the source's active call; other numbers are inactive results; i = inactive; · = not tested or not shown.

SMILES | KCNQ1 act | KCNQ1 block | Kir21 inh | KCNK9 block | hERG rescue | KCNK3 inh
O=C(CSc1nc2[nH]ncc2c(=O)n1-c1ccccc1)NCCc1ccccc1 | i | i | 1.16 | i | -14.0 | i
COC(=O)CSc1nc2c(c(-c3ccco3)c1C#N)CCCC2 | i | i | -0.62 | i | -7.6 | i
C/C(=N\NS(=O)(=O)c1ccc(C(C)(C)C)cc1)c1ccccc1 | i | 6* | 1.15 | i | -5.7 | i
N#Cc1c(NC(=O)/C=C/C(=O)O)sc2c1CCN(Cc1ccccc1)C2 | i | 6* | -3.18 | i | -12.3 | i
CC1(C)Cc2c(sc3c2c(=N)n(Cc2ccco2)c(=O)n3Cc2ccc(Cl)cc2)CO1 | i | 8* | -0.01 | i | -8.7 | i
O=C(N/N=C/c1ccccc1C(=O)O)c1ccccc1Br | i | i | 0.66 | i | 4.9* | i
NNc1nc(-c2ccccc2)c2ccccc2n1 | i | i | -0.96 | i | -22.3 | i
CCC[C@H]1COCCS(=O)(=O)N1Cc1ccc(Br)cc1 | i | i | -6.1* | i | 3.3 | ·
Cc1ccc(S(=O)(=O)N2CCCCC2)cc1NC(=O)CSc1nc(N)cc(=O)[nH]1 | · | · | · | · | · | i
COc1ccc(OC)c(NC(=O)c2cccnc2Sc2cc(C)ccc2C)c1 | i | i | -1.9 | -7.59* | -5.9 | i
O=C1CCCCC1C(Nc1ccc(Cl)cc1)c1ccccc1 (stereo unspecified) | i | i | 0.7 | i | -7.7 | i
O=C(O)c1ccc(NC(=O)c2cn(-c3ccccc3)nc2-c2cccc(Cl)c2)cc1 | i | i | 2.14 | i | -13.0 | i
Cc1[nH]c2ccccc2c1C1=CC(=O)C=CC1=O | · | · | · | · | · | -9.21*
Fc1ccc(NC(=S)N2CCN(c3ncccn3)CC2)cc1 | i | i | 0.58 | i | -3.9 | i
OCCN1CCOCCOc2ccccc2OCCOCC1 | i | i | -0.17 | i | -4.9 | i
COc1ccc2ccccc2c1CNC(C)CCc1ccccc1 (stereo unspecified) | i | i | -7.74* | i | -7.5 | i
Nc1c(Br)cc2c(c1Br)C(O)c1ccccc1-2 (stereo unspecified) | · | · | · | · | · | i
O=C(O)CSc1nc(SCc2ccccc2Cl)nc2c1CCCC2 | i | i | -0.62 | i | -5.7 | i
COc1cc(/C=N/NC(=O)c2ccc([N+](=O)[O-])cc2Cl)cc(Br)c1O | i | i | 0.93 | i | -5.7 | i
COc1ccc(-n2c(-c3ccc(Cl)cc3)c[n+]3c2CCc2ccccc2-3)cc1 | i | 11* | -2.35 | i | -19.2 | i
CC1(c2ccccc2)CC(C)(C)N2C(=O)/C(=C3\SC(=S)NC3=O)c3cccc1c32 (stereo unspecified) | 81* | i | -1.47 | i | -6.4 | i
CCOc1ccccc1NC(=O)C(c1ccccc1)N1CCN(CC(=O)N2CCCC2)CC1 (stereo unspecified) | · | · | · | · | · | i
Brc1ccc2c(c1)OCCOCCOc1cc(Br)ccc1OCCOCCOCCO2 | i | 6* | -1.96 | -7.69* | -22.5 | i
Nc1nc2n(n1)C(=O)CC(c1ccc(Cl)cc1)N2 (stereo unspecified) | i | i | -0.78 | i | 5.0* | i
CCCCCC[N+](C)(C)CC/C=C1/c2ccccc2Sc2ccc(Cl)cc21 | i | i | -3.78 | -7.97* | -16.9 | i
O=C1ON=C(c2cccc([N+](=O)[O-])c2)/C1=C/c1ccc(O)cc1 | i | 7* | -6.76* | i | -25.4 | i
